Assay results published in ChEMBL document CHEMBL4004812, “Semisynthesis of (-)-Rutamarin Derivatives and Their Inhibitory Activity on Epstein-Barr Virus Lytic Replication” (J Nat Prod, 2017).
The source made the active and inactive calls. No cut-off for these calls is given here.

Experiments:
Human gammaherpesvirus 4 = experiment: Inhibition of TPA/sodium butyrate-induced EBV lytic DNA replication in human P3HR1 cells incubated for 48 hrs post TPA/sodium butyrate induction by real-time PCR method; assay type: functional, cell-based; conditions: for IC50: human gammaherpesvirus 4, P3HR-1, 48 h
Summary of the method: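 P3HR-1 cells were induced with TPA (20 ng/mL) plus sodium butyrate (0.3 mM) and given varied compound concentrations 3 h later. Total cellular DNA was purified 48 h postinduction. EBV DNA content was taken as (induced − noninduced) over the same difference in untreated cells, and IC50 was derived from the dose-response curve.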

[1] = Selectivity index, ratio of CC50 for human P3HR1 cells to IC50 for TPA/sodium butyrate-induced EBV lytic DNA replication
Summary of the method: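 SI = CC50/IC50. CC50 came from Trypan blue viability counts 2 days after treatment. IC50 came from EBV DNA content 48 h after TPA/butyrate induction of P3HR-1 cells, with compound added at 3 h.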

[2] = (§1) Cytotoxicity against human P3HR1 cells assessed as decrease in cell viability after 2 days by trypan blue staining-based light microscopic method; design: species or system P3HR-1; conditions: P3HR1 cells
Summary of the method: (§2)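 EBV-positive Burkitt's lymphoma P3HR-1 (clone 16) cells were grown in RPMI 1640 with 10% FBS, streptomycin and penicillin. They were exposed to the compounds, and viable cells were counted by Trypan blue exclusion under a light microscope 2 days post-treatment. Viability was expressed relative to untreated control cells, and CC50 was fitted from dose-response curves.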

P3HR-1 [3] = experiment: as §1; conditions: p3hr-1, 48 h; summary of the method: as §2
P3HR-1 [4] = experiment: Cytotoxicity against human P3HR1 cells assessed as decrease in cell viability at 10 uM after 2 days by trypan blue staining-based light microscopic method; conditions: p3hr-1, 48 h; summary of the method: as §2

Row | SMILES | IC50 (Human gammaherpesvirus 4) [µM] | Ratio CC50/IC50 [1] | CC50 at 48 h [2] [µM] | inhibition (Human gammaherpesvirus 4) | also measured
1 | C=CC(C)(C)c1cc2cc3c(cc2oc1=O)O[C@@H](C(C)(C)OC(C)=O)C3 | 13.8 | >10 | > 140 | – | –
2 | C=CC(C)(C)c1cc2cc3c(cc2oc1=O)O[C@@H](C(C)(C)OC(=O)NCCC#N)C3 | – | – | – | Active | –
3 | C=CC(C)(C)c1cc2cc3c(cc2oc1=O)O[C@@H](C(C)(C)OC(=O)CNCCc1ccc(F)cc1)C3 | 0.76 | 56 | 42.6 | – | –
4 | C=CC(C)(C)c1cc2cc3c(cc2oc1=O)O[C@@H](C(C)(C)OC(=O)CNCCCC)C3 | – | <3 | – | Active | Activity (P3HR-1 [3]): Toxic
5 | C=CC(C)(C)c1cc2cc3c(cc2oc1=O)O[C@@H](C(C)(C)OC(=O)OCCN1C(=O)c2ccccc2C1=O)C3 | 0.83 | >120 | > 100 | – | –
6 | C=CC(C)(C)c1cc2cc3c(cc2oc1=O)O[C@@H](C(C)(C)OC(=O)OCc1ccccn1)C3 | – | – | – | Active | –
7 | C=CC(C)(C)c1cc2cc3c(cc2oc1=O)O[C@@H](C(C)(C)OC(=O)OCCc1ccc(CC)cn1)C3 | 1.5 | 801 | 1200 | – | –
8 | C=CC(C)(C)c1cc2cc3c(cc2oc1=O)O[C@@H](C(C)(C)OC(=O)NCCO)C3 | – | – | – | Active | –
9 | C=CC(C)(C)c1cc2cc3c(cc2oc1=O)O[C@@H](C(C)(C)OC(=O)c1ccccc1)C3 | 4.5 | 83 | 370 | – | –
10 | C=CC(C)(C)c1cc2cc3c(cc2oc1=O)O[C@@H](C(C)(C)OC(=O)OCCc1ccncc1)C3 | 0.32 | 211 | 67.6 | – | –
11 | C=CC(C)(C)c1cc2cc3c(cc2oc1=O)O[C@@H](C(C)(C)OC(=O)NCCOC(C)=O)C3 | – | – | – | Active | –
12 | C=CC(C)(C)c1cc2cc3c(cc2oc1=O)O[C@@H](C(C)(C)OC(=O)C=C(C)C)C3 | 2.1 | >47 | > 100 | – | –
13 | C=CC(C)(C)c1cc2cc3c(cc2oc1=O)OC(C(C)(C)OC(=O)OCCc1scnc1C)C3 (stereo not drawn) | – | – | – | Active | –
14 | C=CC(C)(C)c1cc2cc3c(cc2oc1=O)O[C@@H](C(C)(C)OC(=O)CNC)C3 | – | <3 | – | Active | Activity (P3HR-1 [3]): Toxic
15 | C=CC(C)(C)c1cc2cc3c(cc2oc1=O)O[C@@H](C(C)(C)OC(=O)CNCc1ccco1)C3 | – | – | – | Active | –
16 | C=CC(C)(C)c1cc2cc3c(cc2oc1=O)O[C@@H](C(C)(C)OC(=O)CNCC1CCCO1)C3 (stereo partly drawn) | – | – | – | Active | –
17 | C=CC(C)(C)c1cc2cc3c(cc2oc1=O)O[C@@H](C(C)(C)OC(=O)NCCN)C3 | – | – | – | Active | –
18 | C=CC(C)(C)c1cc2cc3c(cc2oc1=O)O[C@H](C(C)(C)OC(C)=O)C3 | 7 | >21 | > 150 | – | –
19 | C=CC(C)(C)c1cc2cc3c(cc2oc1=O)O[C@@H](C(C)(C)OC(=O)NCCc1ccc(F)cc1)C3 | 1.4 | – | – | – | –
20 | C=CC(C)(C)c1cc2cc3c(cc2oc1=O)O[C@@H](C(C)(C)OC(=O)CNCC)C3 | – | <3 | – | Active | Activity (P3HR-1 [3]): Toxic
21 | C=CC(C)(C)c1cc2cc3c(cc2oc1=O)O[C@@H](C(C)(C)OC(=O)CCl)C3 | – | – | – | – | Activity (P3HR-1 [4]): Toxic
22 | C=CC(C)(C)c1cc2cc3c(cc2oc1=O)O[C@@H](C(C)(C)OC(=O)CNC1CCCC1)C3 | 2 | > 20 | 40.8 | – | –
23 | C=CC(C)(C)c1cc2cc3c(cc2oc1=O)O[C@@H](C(C)(C)OC(=O)NCCCCN)C3 | – | – | – | Active | –
24 | C=CC(C)(C)c1cc2cc3c(cc2oc1=O)O[C@@H](C(C)(C)OC(=O)OCCc1ccccn1)C3 | 6.2 | 7 | 42.7 | – | –
25 | C=CC(C)(C)c1cc2cc3c(cc2oc1=O)O[C@@H](C(C)(C)O)C3 | 69.9 | – | – | – | –
26 | C=CC(C)(C)c1cc2cc3c(cc2oc1=O)O[C@@H](C(C)(C)OC(=O)OCCc1ccccc1)C3 | – | – | – | inactive | Activity (P3HR-1 [3]): Toxic
